Reference: ChEMBL document CHEMBL1154904 (J Med Chem, 2010)
Blank lines part the entries; values can stand above or below the molecule they belong to.

How the values were obtained:
[1] = Oral bioavailability in dog at 10 mg/kg, po; format: ADME, organism-based, Canis lupus familiaris; conditions: in vivo
How it was run: (§1)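 Fasted animals received a single oral dose of 10 mg/kg unless another dose was specified. Half-life was taken from the po profile.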

[2] = in vitro; conditions: human, Caco-2
[3] = Oral bioavailability in rat at 10 mg/kg; format: ADME, organism-based; conditions: in vivo; how it was run: as §1
[4] = in vitro; conditions: human, Caco-2; remark: listed apart in the source
[5] = Cmax in rat at 10 mg/kg, po; format: ADME, organism-based; design: dose 10 mg/kg, route oral; conditions: in vivo
How it was run: (§2)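 Fasted rats or dogs received a single oral dose of 10 mg/kg. Plasma drug levels gave Cmax and oral half-life.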

[6] = Cmax in dog at 10 mg/kg, po; format: ADME, organism-based, Canis lupus familiaris; design: dose 10 mg/kg, route oral; conditions: in vivo; how it was run: as §2
[7] = Plasma concentration in Sprague-Dawley rat deep vein thrombosis model at 30 mg/kg, po measured after 70 mins post; format: ADME, organism-based; design: dose 30 mg/kg, route oral
How it was run: (§3)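 For oral dosing, compound at 10, 30 or 50 mg/kg was solubilized in 0.5% methocel (5 mL/kg) and given by oral dosing tube. Rats were anesthetized 45 min after dosing, followed by the venous thrombus procedure. Blood was sampled at study termination for plasma drug concentration and coagulation times.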

[8] = Plasma concentration in Sprague-Dawley rat deep vein thrombosis model at 50 mg/kg, po measured after 70 mins post; format: ADME, organism-based; design: dose 50 mg/kg, route oral; how it was run: as §3
[9] = Plasma concentration in Sprague-Dawley rat deep vein thrombosis model at 0.1 mg/kg, iv administered for 45 mins measured after 30 mins post dose; format: ADME, organism-based; design: dose 0.1 mg/kg, route intravenous
How it was run: (§4)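 Rats received vehicle (solutol 10% and D5W) or compound by jugular vein infusion over 45 min at 0.04 mL/min, to total cumulative doses of 0.1, 0.3 or 1.0 mg/kg. Thrombus formation in the vena cava began at 30 min of infusion. Blood was drawn from a carotid catheter at the end of the experiment for coagulation times and plasma drug concentration.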

[10] = Tmax in healthy human at 4 to 500 mg po; conditions: in vivo
[11] = system: Rattus norvegicus; assay: Plasma concentration in Sprague-Dawley rat electrical current-induced arterial thrombosis model at 0.3 mg/kg, iv administered 5 mins before electrical stimulation for 20 mins; format: ADME, organism-based; design: dose 0.3 mg/kg, route intravenous; conditions: in vivo
How it was run: (§5)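 Anesthetized rats with a carotid Doppler flow probe received 10% solutol vehicle or compound (0.03–1.0 mg/kg) by slow left jugular infusion over 20 min at 0.05 mL/min. Electrical stimulation of the carotid began 5 min into the infusion and lasted 5 min. Occlusion was followed for 30 min; plasma drug levels were related to aPTT.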

[12] = Apparent volume of distribution with respect to bioavailability in healthy human at 100 to 500 […]; format: ADME, organism-based; conditions: in vivo, in the assay text read “100 to 500 mg” for “100 to 500 mg/kg”, read-out: Vc/F
How it was run: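 Double-blind, placebo-controlled single oral solution doses (4–500 mg) in healthy fasted (≥10 h) males: six drug and two placebo subjects per cohort, given with 200 mL water. Venous blood was taken predose and at 0.5–48 h for plasma levels. aPTT was recorded in seconds and as a ratio to individual −1 h baseline.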

[13] = Plasma concentration in Sprague-Dawley rat deep vein thrombosis model at 10 mg/kg, po measured after 70 mins post; format: ADME, organism-based; design: dose 10 mg/kg, route oral; how it was run: as §3
[14] = Plasma concentration in mongrel dog arterio-venous shunt model of thrombosis at 3 mg/kg, po after 1 hr; format: ADME, organism-based, Canis lupus familiaris; design: dose 3 mg/kg, route oral
How it was run: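 Adult mongrel dogs of either sex (13.2–14.5 kg) were dosed orally at 3 mg/kg. After a 1 h observation period they were anesthetized with pentobarbital (35 mg/kg iv). Plasma taken at the 1 h time point was assayed for drug concentration and aPTT.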

[15] = Cmax in rat at 30 mg/kg, po; format: ADME, organism-based; design: dose 30 mg/kg, route oral; conditions: in vivo
How it was run: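 Rats were fasted and given a single oral dose of 30 mg/kg. Cmax was taken from plasma drug concentrations.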

[16] = system: Rattus norvegicus; assay: Plasma concentration in Sprague-Dawley rat electrical current-induced arterial thrombosis model at 1 mg/kg, iv administered 5 mins before electrical stimulation for 20 mins; format: ADME, organism-based; design: dose 1 mg/kg, route intravenous; conditions: in vivo; how it was run: as §5
[17] = Plasma concentration in Sprague-Dawley rat deep vein thrombosis model at 1 mg/kg, iv administered for 45 mins measured after 30 mins post dose; format: ADME, organism-based; design: dose 1 mg/kg, route intravenous; how it was run: as §4
[18] = Plasma concentration in Sprague-Dawley rat deep vein thrombosis model at 0.3 mg/kg, iv administered for 45 mins measured after 30 mins post dose; format: ADME, organism-based; design: dose 0.3 mg/kg, route intravenous; how it was run: as §4

Structure (SMILES): N=C(N)NOCCNC(=O)Cn1c(Cl)cnc(NCC(F)(F)c2ccccc2)c1=O
bioavailability [1]: 60%
Papp B→A [2]: 3.04 ×10⁻⁶ cm/s
bioavailability [3]: 9%
Papp A→B [4]: 0.5 ×10⁻⁶ cm/s
Cmax [5]: 200 nM
Cmax [6]: 1600 nM

Structure (SMILES): Cc1ccc(CCNc2ncc(C)n(CC(=O)N(C)CCON=C(N)N)c2=O)cc1
Papp B→A [2]: 0.6 ×10⁻⁶ cm/s
Papp A→B [4]: 0.27 ×10⁻⁶ cm/s

Structure (SMILES): Cc1cnc(NCC(F)(F)c2ccccc2)c(=O)n1CC(=O)NCCONC(=N)N
concentration at 70 min [7]: 760 nM
concentration at 70 min [8]: 730 nM
concentration at 0.5 h [9]: 310 nM
bioavailability [1]: 103%
Tmax [10]: 1.25 h
Papp B→A [2]: 6.45 ×10⁻⁶ cm/s
bioavailability [3]: 23%
concentration [11]: 120 nM
Papp A→B [4]: 1.37 ×10⁻⁶ cm/s
Vd/F [12]: 530 L
concentration at 70 min [13]: 100 nM
concentration at 1 h [14]: 870 nM
Cmax [15]: 3300 nM
Cmax [6]: 5700 nM
concentration [16]: 310 nM
concentration at 0.5 h [17]: 800 nM
concentration at 0.5 h [18]: 540 nM

Structure (SMILES): Cc1cnc(NCC(c2ccccc2)c2ccccc2)c(=O)n1CC(=O)NCCONC(=N)N
Papp B→A [2]: 13 ×10⁻⁶ cm/s
Papp A→B [4]: 0.14 ×10⁻⁶ cm/s

Structure (SMILES): N#Cc1cnc(NCC(F)(F)c2ccccc2)c(=O)n1CC(=O)NCCON=C(N)N
bioavailability [1]: 57%
Papp B→A [2]: 2.26 ×10⁻⁶ cm/s
bioavailability [3]: 11%
concentration [11]: 85 nM
Papp A→B [4]: 0.5 ×10⁻⁶ cm/s
Cmax [5]: 200 nM
concentration at 1 h [14]: 480 nM
Cmax [6]: 3300 nM
concentration [16]: 380 nM

Structure (SMILES): Cc1cnc(NCCc2cccc3ccccc23)c(=O)n1CC(=O)NCCON=C(N)N
Papp B→A [2]: 11.8 ×10⁻⁶ cm/s
Papp A→B [4]: 0.32 ×10⁻⁶ cm/s

The remaining lines, values ahead:

Papp B→A [2]: 10.3 ×10⁻⁶ cm/s
Papp A→B [4]: 0.29 ×10⁻⁶ cm/s
Structure (SMILES): CCc1ccc(CCNc2ncc(C)n(CC(=O)NCCONC(=N)N)c2=O)cc1

Papp B→A [2]: 4.29 ×10⁻⁶ cm/s
Papp A→B [4]: 0.67 ×10⁻⁶ cm/s
Structure (SMILES): Cc1cnc(NCCc2ccc3c(c2)CCC3)c(=O)n1CC(=O)NCCONC(=N)N

Papp B→A [2]: 1.48 ×10⁻⁶ cm/s
Papp A→B [4]: 0.55 ×10⁻⁶ cm/s
Structure (SMILES): Cc1cnc(NCCc2ccc(F)cc2)c(=O)n1CC(=O)NCCONC(=N)N

Papp B→A [2]: 1.84 ×10⁻⁶ cm/s
Papp A→B [4]: 0.92 ×10⁻⁶ cm/s
Structure (SMILES): Cc1cnc(NCCc2ccc(F)c(F)c2)c(=O)n1CC(=O)NCCONC(=N)N

Papp B→A [2]: 1.91 ×10⁻⁶ cm/s
Papp A→B [4]: 0.5 ×10⁻⁶ cm/s
Structure (SMILES): Cc1cnc(NCCc2ccc(F)cc2F)c(=O)n1CC(=O)NCCONC(=N)N
